In ChEMBL document CHEMBL1142894, “Preparation of 5-aryl-3-alkylthio-l,2,4-triazoles and corresponding sulfones with antiinflammatory-analgesic activity” (Bioorg Med Chem, 2007):
Calls of active or inactive are those of the source. The calls are words filed in the database; no cut-off is given here.

Key:
Mus musculus [1] = assay: Antiinflammatory activity against carrageenan-induced paw edema in Swiss albino mouse assessed as swelling thickness at 200 mg/kg, po after 270 mins; format: functional
Method in brief: (§1)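 Oral dosing in 0.5% CMC; vehicle to controls. Then carrageenan (0.5 mg/25 ll, freshly suspended in 154 mM saline) injected into the right hind paw subplantar tissue; saline into the left paw. Right-left footpad thickness difference measured by dial gauge calliper every 90 min over 6 h. Inhibition % is relative to vehicle control. n = 6; mean ± SEM.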

Mus musculus [2] = assay: Antiinflammatory activity against carrageenan-induced paw edema in Swiss albino mouse assessed as swelling thickness at 200 mg/kg, po after 360 mins; format: functional; method in brief: as §1
Mus musculus [3] = assay: Antiinflammatory activity against carrageenan-induced paw edema in Swiss albino mouse assessed as swelling thickness at 200 mg/kg, po after 90 mins; format: functional; method in brief: as §1
Mus musculus [4] = assay: Inhibition of p-benzoquinone-induced writhing in Swiss albino mouse at 25 mg/kg, po relative to control; format: functional
Method in brief: (§2)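 Mice, n = 6 per group, dosed orally with a suspension in 0.5% sodium CMC. 60 min later, 0.1 ml/10 g of 2.5% […] p-benzoquinone in distilled water given ip. Abdominal writhes counted per animal for 15 min, starting 5 min after injection. Expressed as % change in mean writhing count versus vehicle controls.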

Mus musculus [5] = assay: Inhibition of carrageenan-induced paw edema in Swiss albino mouse at 100 mg/kg, po after 360 mins relative to control; format: functional; settings: 6 h; method in brief: as §1
Mus musculus [6] = assay: Inhibition of carrageenan-induced paw edema in Swiss albino mouse at 200 mg/kg, po after 90 mins relative to control; format: functional; settings: 1.5 h; method in brief: as §1
Mus musculus [7] = assay: Inhibition of carrageenan-induced paw edema in Swiss albino mouse at 25 mg/kg, po after 270 mins relative to control; format: functional; settings: 4.5 h; method in brief: as §1
Mus musculus [8] = assay: Antiinflammatory activity against carrageenan-induced paw edema in Swiss albino mouse assessed as swelling thickness at 25 mg/kg, po after 180 mins; format: functional; method in brief: as §1
Mus musculus [9] = assay: Gastric-ulcerogenic effect in Swiss albino mouse assessed as lesions at 100 mg/kg, po; format: functional, organism-based; set-up: dose 100 mg/kg
Method in brief: (§3)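 Mice killed under deep ether anesthesia 3 h after the writhing test; the oral dose in 0.5% CMC was the one used in that test. Stomachs removed, opened along the great curvature and examined under a dissecting microscope for lesions or bleeding. Reported as ratio of ulceration; n = 6.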

Mus musculus [10] = assay: Inhibition of carrageenan-induced paw edema in Swiss albino mouse at 100 mg/kg, po after 180 mins relative to control; format: functional; settings: 3 h; method in brief: as §1
Mus musculus [11] = assay: Acute toxicity in Swiss albino mouse assessed as lethal effect at 100 mg/kg/day, po after 72 hrs; format: organism-based; set-up: route oral; settings: in vivo
Method in brief: (§4)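 Oral single dose suspended in 0.5% carboxymethylcellulose, given after a 24 h fast; food and water returned 1 h after dosing. Vehicle-only controls. Mice observed at 1 h, then once daily for 72 h, for toxic signs and mortality.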

Mus musculus [12] = assay: Inhibition of carrageenan-induced paw edema in Swiss albino mouse at 100 mg/kg, po after 90 mins relative to control; format: functional; settings: 1.5 h; method in brief: as §1
Mus musculus [13] = assay: Antiinflammatory activity against carrageenan-induced paw edema in Swiss albino mouse assessed as swelling thickness at 50 mg/kg, po after 360 mins; format: functional; method in brief: as §1
Mus musculus [14] = assay: Antiinflammatory activity against carrageenan-induced paw edema in Swiss albino mouse assessed as swelling thickness at 100 mg/kg, po after 180 mins; format: functional; method in brief: as §1
Mus musculus [15] = assay: Inhibition of p-benzoquinone-induced writhing in Swiss albino mouse at 200 mg/kg, po relative to control; format: functional; method in brief: as §2
Mus musculus [16] = assay: Antiinflammatory activity against carrageenan-induced paw edema in Swiss albino mouse assessed as swelling thickness at 25 mg/kg, po after 90 mins; format: functional; method in brief: as §1
Mus musculus [17] = assay: Inhibition of carrageenan-induced paw edema in Swiss albino mouse at 50 mg/kg, po after 360 mins relative to control; format: functional; settings: 6 h
Method in brief: (§5)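 Mice, n = 6 per group. Test agent given orally as a suspension in 0.5% sodium CMC in distilled water; controls received vehicle only. Afterwards, 0.5 mg/25 ll carrageenan in saline (154 mM NaCl) injected subplantar into the right hind paw, saline into the left. Right-minus-left footpad thickness measured by dial gauge caliper every 90 min for 6 h. Inhibition is relative to vehicle-control group means.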

Mus musculus [18] = assay: Inhibition of carrageenan-induced paw edema in Swiss albino mouse at 25 mg/kg, po after 90 mins relative to control; format: functional; settings: 1.5 h; method in brief: as §1
Mus musculus [19] = assay: Inhibition of carrageenan-induced paw edema in Swiss albino mouse at 50 mg/kg, po after 90 mins relative to control; format: functional; settings: 1.5 h; method in brief: as §5
Mus musculus [20] = assay: Antiinflammatory activity against carrageenan-induced paw edema in Swiss albino mouse assessed as swelling thickness at 200 mg/kg, po after 180 mins; format: functional; method in brief: as §1
Mus musculus [21] = assay: Acute toxicity in Swiss albino mouse assessed as lethal effect at 50 mg/kg/day, po after 72 hrs; format: organism-based; set-up: route oral; settings: in vivo; method in brief: as §4
Mus musculus [22] = assay: Gastric-ulcerogenic effect in Swiss albino mouse assessed as lesions at 25 mg/kg, po; format: functional, organism-based; set-up: dose 25 mg/kg; method in brief: as §3
Mus musculus [23] = assay: Analgesic activity against p-benzoquinone-induced abdominal constriction in Swiss albino mouse assessed as number of writhings at 200 mg/kg, po; format: functional, Abdomen
Method in brief: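 Test samples given orally in 0.5% CMC; vehicle to controls. 60 min later, 2.5% (v/v) p-benzoquinone in distilled water, 0.1 ml/10 g, given i.p. Mice housed singly; writhes counted for 15 min starting 5 min after injection. Activity is % change from vehicle controls. n = 6; mean ± SEM.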

CCS(=O)(=O)c1nc(-c2ccccc2)n[nH]1
Activity (Mus musculus [1]): 57.6 10^-2mm | Activity (Mus musculus [2]): 65.2 10^-2mm | Activity (Mus musculus [3]): 47.9 10^-2mm | inhibition in vivo at 25 mg/kg (Mus musculus [4]): 25.7% | inhibition in vivo at 100 mg/kg (Mus musculus [5]): 36.8% | inhibition in vivo at 200 mg/kg (Mus musculus [6]): 9.9% | inhibition in vivo at 25 mg/kg (Mus musculus [7]): 10.3% | Activity (Mus musculus [8]): 54.9 10^-2mm | Activity (Mus musculus [9]): Active | inhibition in vivo at 100 mg/kg (Mus musculus [10]): 31.7% | Activity (Mus musculus [11]): Non-toxic | inhibition in vivo at 100 mg/kg (Mus musculus [12]): 25.9% | Activity (Mus musculus [13]): 44.2 10^-2mm | Activity (Mus musculus [14]): 35.2 10^-2mm | inhibition in vivo at 200 mg/kg (Mus musculus [15]): 5.6% | Activity (Mus musculus [16]): 48.6 10^-2mm | inhibition in vivo at 50 mg/kg (Mus musculus [17]): 38.6% | inhibition in vivo at 25 mg/kg (Mus musculus [18]): 8.6% | inhibition in vivo at 50 mg/kg (Mus musculus [19]): 26.3% | Activity (Mus musculus [20]): 52.3 10^-2mm | Activity (Mus musculus [21]): Non-toxic | Activity (Mus musculus [22]): Active | Activity (Mus musculus [23]): 48.5
